Results as given in article PMC8792325 (Bioorganic & medicinal chemistry letters, 2021).
pIC50: −log10 of the molar value.

What was measured:
[1] = tested on: HBV replication in HepDES19 cells; experiment: Mapping of the HBV replication step inhibited, in HepDES19 cells; type: cell-based, Hepatitis B virus; conditions: HepDES19, 6 days, ETV 1 μM, Bay 41–4109 2 μM; for encapsidated pgRNA / capsids: ENAN-34017 5 μM, 61 5 μM; for encapsidated pgRNA: Northern blot; for capsids: particle gel assay; for intracellular core protein level: Western blot
Outline: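 HepDES19 cells were kept with tetracycline to block pgRNA transcription (negative control) or without it to induce pgRNA and HBV DNA replication. From 24 h after tet removal, cells got DMSO, test compound (5 μM) or a type II CpAM reference (5 μM) for 6 days. Intracellular core protein was detected by Western blot with an antibody to Cp C-terminal 14 residues; β-actin was the loading control.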

[2] = Metabolic stability in mouse liver microsomes; type: in vitro ADME; conditions: Half-life T1/2, mouse liver microsomes
HBV replication [3] = conditions: immortalized mouse hepatocyte line AML12HBV10; cited from earlier work
HBV replication [4] = conditions: human hepatoma cell line HepDES19; cited from earlier work
HBV replication [5] = experiment: Anti-HBV activity, dot blot hybridization assay in AML12HBV10 cells; type: cell-based, Hepatitis B virus
[6] = tested on: CYP enzymes (one unnamed isoform of a panel of 9); experiment: in vitro; type: in vitro ADME
CYP enzymes = experiment: in vitro; type: in vitro ADME; conditions: human, 10 μM
[7] = Mouse PK study, IV and PO; design: species or system mice; conditions: in vivo, 3 mg/kg

COC(=O)C1=C(C)NC(c2ncc(F)cc2F)=N[C@H]1c1ccc(F)cc1Cl [Bay 41–4109]
encapsidated pgRNA [1]: prevented | capsids [1]: completely abolished capsid formation | intracellular core protein level [1]: induced the degradation of core protein

O=C(Nc1ccc(F)c(Cl)c1)c1cccc2c1OCCO2 [Compound 10]
half-life [2]: < 10 min | EC50 in AML12HBV10 (HBV replication [3]): sub-micromolar | EC50 in HepDES19 (HBV replication [4]): sub-micromolar

O=C(Nc1ccc(N2CCOCC2)c(Cl)c1)c1cccc2c1OCCO2 [Compound 17]
anti-HBV activity (in words) (HBV replication [5]): loss of anti-HBV activity

O=C(Nc1ccc(O)c(Cl)c1)c1cccc2c1OCCO2 [Compound 20]
anti-HBV activity (in words) (HBV replication [5]): not active

O=C(NC1CC(F)(F)C1)c1cccc2c1OCCO2 [Compound 21]
anti-HBV activity (in words) (HBV replication [5]): lost activity

O=C(Nc1cc(F)c(F)c(F)c1)c1cccc2c1OCCO2 [Compound 29]
anti-HBV activity (in words) (HBV replication [5]): submicromolar

O=C(Nc1ccc(F)c(Cl)c1)c1cccc2c1OCCC2 [Compound 33]
activity loss compared to 10 (HBV replication [5]): about 4 fold

O=C(Nc1ccc(F)c(Cl)c1)c1cccc2nccnc12 [Compound 34]
activity loss compared to 10 (HBV replication [5]): > 10 fold

O=C(Nc1ccc(F)c(Cl)c1)c1cccc2c1OC(F)(F)O2 [Compound 37]
potency increase compared to 10 (HBV replication [5]): 2 fold

O=C1CCN(C(=O)Nc2ccc(F)c(Cl)c2)C2CCCCC12 (stereo not drawn) [Compound 61, cis-N-(3-chloro-4-fluorophenyl)-4-oxooctahydroquinoline-1(2H)-carboxamide]
pIC50 [6]: > 5.00 | CYP (#/9 of isoforms, > 50% of inhibition at 10 μM) (CYP enzymes): 1 | clearance [7]: 25.5 mL/min/kg | encapsidated pgRNA [1]: reduced the amounts of encapsidated pgRNA | capsids [1]: induced the accumulation of capsids with faster electrophoresis mobility

Cc1cc(NC(=O)N2CCC(=O)[C@H]3CCCC[C@H]32)ccc1F [Compound 70]
anti-HBV activity (in words) (HBV replication [5]): submicromolar

O=C1CCN(C(=O)Nc2ccc(F)c(C(F)F)c2)[C@@H]2CCCC[C@H]12 [Compound 71]
anti-HBV activity (in words) (HBV replication [5]): submicromolar

O=C1CCN(C(=O)Nc2cccc(Cl)c2)[C@@H]2CCCC[C@H]12 [Compound 74]
anti-HBV activity (in words) (HBV replication [5]): submicromolar

C[C@@H](NS(=O)(=O)c1ccc(F)c(C(=O)Nc2ccc(F)c(F)c2)c1)C1CC1 [ENAN-34017]
encapsidated pgRNA [1]: reduced the amounts of encapsidated pgRNA | capsids [1]: induced the accumulation of capsids with faster electrophoresis mobility

C=C1[C@H](CO)[C@@H](O)C[C@@H]1n1cnc2c(=O)[nH]c(N)nc21.O [Entecavir]
encapsidated pgRNA [1]: accumulation of encapsidated pgRNA | capsids [1]: did not alter | intracellular core protein level [1]: did not alter
